According to ChEMBL document CHEMBL5724801, “EUbOPEN Chemogenomics Library - Multiplex” (2024):
“And” between values parts separate entries of the source, which are not always exact repeats. Identical values can stand only once.

Assays:
HEK-293T = test: Multiplex assay against HEK293T; format: toxicity, cell-based; details: human
Outline: (§1)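 Live cells carried four stains from seeding: Hoechst33342, BioTracker Green Microtubule Cytoskeleton Dye, MitoTracker Red and Annexin V Alexa Fluor 680. They were imaged on a CQ1 microscope at 37°C and 5% CO2 after compound addition. Using CellPathfinder machine-learning gating, cells were split into Hoechst high-intensity objects or normal cells, normal cells into healthy, pyknosed or fragmented nuclei, and pyknosed cells into mitotic or apoptotic; tubulin, mitochondrial-mass and membrane-permeability phenotypes are per cents of healthy-nucleus cells.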

Fibroblast = test: Multiplex assay against human fibroblast; format: toxicity, cell-based; outline: as §1
[1] = 12 h, 1 µM, compound concentration 1 uM
[2] = 12 h, 10 µM, compound concentration 10 uM
[3] = 24 h, 1 µM, compound concentration 1 uM
[4] = 24 h, 10 µM, compound concentration 10 uM
[5] = 48 h, 1 µM, compound concentration 1 uM
[6] = 48 h, 10 µM, compound concentration 10 uM

CCn1c(-c2ccncc2)cc2c1CCNC2=O
Population Apoptotic (%) (HEK-293T; [1]): 15.09% and 7.09% | Population Fragmented Nuclei (%) (HEK-293T; [1]): 1.92% and 1.82% | Population Hoechst High Intensity Objects (%) (HEK-293T; [1]): 0.95% and 0% | Population Membrane Permeable-Phenotype (%) (HEK-293T; [1]): 2.72% and 0% | Population Mitochondria Different-Phenotype (%) (HEK-293T; [1]): 35.37% and 23.81% | Population Mitotic Cells (%) (HEK-293T; [1]): 84.91% and 92.91% | Population Normal (%) (HEK-293T; [1]): 99.05% and 100% | Population Pyknosed Nuclei (%) (HEK-293T; [1]): 50.96% and 85.45% | Population Tubulin-Different-Phenotype (%) (HEK-293T; [1]): 7.48% and 14.29% | Total Cell Count (HEK-293T; [1]): 315 and 165 | Population Apoptotic (%) (HEK-293T; [2]): 15.05% and 13.74% | Population Fragmented Nuclei (%) (HEK-293T; [2]): 0.77% and 4.17% | Population Hoechst High Intensity Objects (%) (HEK-293T; [2]): 0% | Population Membrane Permeable-Phenotype (%) (HEK-293T; [2]): 0% and 14.29% | Population Mitochondria Different-Phenotype (%) (HEK-293T; [2]): 31.51% and 14.29% | Population Mitotic Cells (%) (HEK-293T; [2]): 84.95% and 86.26% | Population Normal (%) (HEK-293T; [2]): 100% | Population Pyknosed Nuclei (%) (HEK-293T; [2]): 71.26% and 90.97% | Population Tubulin-Different-Phenotype (%) (HEK-293T; [2]): 5.48% and 14.29% | Total Cell Count (HEK-293T; [2]): 261 and 144 | Population Apoptotic (%) (HEK-293T; [3]): 31.73% and 15.24% | Population Fragmented Nuclei (%) (HEK-293T; [3]): 2.16% and 2.84% | Population Hoechst High Intensity Objects (%) (HEK-293T; [3]): 0.27% and 0% | Population Membrane Permeable-Phenotype (%) (HEK-293T; [3]): 1.16% and 6.25% | Population Mitochondria Different-Phenotype (%) (HEK-293T; [3]): 23.17% and 18.75% | Population Mitotic Cells (%) (HEK-293T; [3]): 68.27% and 84.76% | Population Normal (%) (HEK-293T; [3]): 99.73% and 100% | Population Pyknosed Nuclei (%) (HEK-293T; [3]): 28.03% and 74.47% | Population Tubulin-Different-Phenotype (%) (HEK-293T; [3]): 32.43% and 18.75% | Total Cell Count (HEK-293T; [3]): 372 and 141 | Population Apoptotic (%) (HEK-293T; [4]): 46.45% and 34.13% | Population Fragmented Nuclei (%) (HEK-293T; [4]): 1.6% and 3.57% | Population Hoechst High Intensity Objects (%) (HEK-293T; [4]): 0% | Population Membrane Permeable-Phenotype (%) (HEK-293T; [4]): 0% | Population Mitochondria Different-Phenotype (%) (HEK-293T; [4]): 30.77% and 44.44% | Population Mitotic Cells (%) (HEK-293T; [4]): 53.55% and 65.87% | Population Normal (%) (HEK-293T; [4]): 100% | Population Pyknosed Nuclei (%) (HEK-293T; [4]): 62% and 90% | Total Cell Count (HEK-293T; [4]): 250 and 140 | Population Apoptotic (%) (HEK-293T; [5]): 33.96% and 24.19% | Population Fragmented Nuclei (%) (HEK-293T; [5]): 5.74% and 0% | Population Healthy Nuclei (%) (HEK-293T; [5]): 80.42% and 45.61% | Population Hoechst High Intensity Objects (%) (HEK-293T; [5]): 0.78% and 0.87% | Population Membrane Permeable-Phenotype (%) (HEK-293T; [5]): 2.6% and 0% | Population Mitochondria Different-Phenotype (%) (HEK-293T; [5]): 61.36% and 40.38% | Population Mitotic Cells (%) (HEK-293T; [5]): 66.04% and 75.81% | Population Normal (%) (HEK-293T; [5]): 99.22% and 99.13% | Population Apoptotic (%) (HEK-293T; [6]): 66.43% and 44.74% | Population Fragmented Nuclei (%) (HEK-293T; [6]): 1.61% and 5.88% | Population Hoechst High Intensity Objects (%) (HEK-293T; [6]): 0% | Population Membrane Permeable-Phenotype (%) (HEK-293T; [6]): 0% | Population Mitochondria Different-Phenotype (%) (HEK-293T; [6]): 82.35% and 78.57% | Population Mitotic Cells (%) (HEK-293T; [6]): 33.57% and 55.26% | Population Normal (%) (HEK-293T; [6]): 100% | Population Pyknosed Nuclei (%) (HEK-293T; [6]): 57.43% and 83.82% | Total Cell Count (HEK-293T; [6]): 249 and 136 | Population Apoptotic (%) (Fibroblast; [1]): 13.79% and 16.67% | Population Fragmented Nuclei (%) (Fibroblast; [1]): 13.56% and 3.83% | Population Healthy Nuclei (%) (Fibroblast; [1]): 70.06% and 79.78% | Population Hoechst High Intensity Objects (%) (Fibroblast; [1]): 0% | Population Membrane Permeable-Phenotype (%) (Fibroblast; [1]): 2.42% and 2.74% | Population Mitochondria Different-Phenotype (%) (Fibroblast; [1]): 8.06% and 6.85% | Population Mitotic Cells (%) (Fibroblast; [1]): 86.21% and 83.33% | Population Normal (%) (Fibroblast; [1]): 100% | Population Pyknosed Nuclei (%) (Fibroblast; [1]): 16.38% and 16.39% | Population Tubulin-Different-Phenotype (%) (Fibroblast; [1]): 12.9% and 11.64% | Total Cell Count (Fibroblast; [1]): 177 and 183 | Population Healthy Nuclei (%) (Fibroblast; [2]): 69.44% and 89.58% | Population Hoechst High Intensity Objects (%) (Fibroblast; [2]): 0% | Population Membrane Permeable-Phenotype (%) (Fibroblast; [2]): 6.4% and 2.91% | Population Mitochondria Different-Phenotype (%) (Fibroblast; [2]): 11.2% and 12.79% | Population Mitotic Cells (%) (Fibroblast; [2]): 88.89% and 60% | Population Normal (%) (Fibroblast; [2]): 100% | Population Pyknosed Nuclei (%) (Fibroblast; [2]): 15% and 7.81% | Population Tubulin-Different-Phenotype (%) (Fibroblast; [2]): 12% and 12.79% | Total Cell Count (Fibroblast; [2]): 180 and 192 | Population Apoptotic (%) (Fibroblast; [3]): 19.51% and 13.16% | Population Healthy Nuclei (%) (Fibroblast; [3]): 62.05% and 74.05% | Population Hoechst High Intensity Objects (%) (Fibroblast; [3]): 0% | Population Membrane Permeable-Phenotype (%) (Fibroblast; [3]): 4.96% and 1.46% | Population Mitochondria Different-Phenotype (%) (Fibroblast; [3]): 7.44% and 7.3% | Population Mitotic Cells (%) (Fibroblast; [3]): 80.49% and 86.84% | Population Normal (%) (Fibroblast; [3]): 100% | Population Pyknosed Nuclei (%) (Fibroblast; [3]): 21.03% and 20.54% | Population Tubulin-Different-Phenotype (%) (Fibroblast; [3]): 16.53% and 14.6% | Total Cell Count (Fibroblast; [3]): 195 and 185 | Population Healthy Nuclei (%) (Fibroblast; [4]): 70.39% and 84.97% | Population Hoechst High Intensity Objects (%) (Fibroblast; [4]): 0% | Population Membrane Permeable-Phenotype (%) (Fibroblast; [4]): 7.14% and 3.66% | Population Mitochondria Different-Phenotype (%) (Fibroblast; [4]): 6.35% and 12.8%
